Assay results pooled from the literature.
Each line is one published result; the experiments were not run side by side.
Observed: cell growth or viability

With COc1ccc(S(=O)(=O)Nc2cc(OC)c(NC(=O)CCl)cc2OC)cc1 the IC50 was 2.4 µM (HeLa; XTT; 72 h).
For Nc1nc2c(ncn2COCCO)c(=O)[nH]1, the CC50 was over 440 µM (HEL; 72 h).
With CCOP(=O)(OCC)[C@@H]1C[C@@H](n2cc(-c3nccn3C)nn2)ON1C the CC50 was over 100 µM (HEL; 72 h).
COc1ccc(NS(=O)(=O)c2ccc(N(C)C=O)cc2)cn1 gave an IC50 of over 100 µM (HeLa; XTT; 72 h).
CCOP(=O)(OCC)[C@@H]1C[C@H](n2cc(C(=O)OC)nn2)ON1C (relative stereo) has a CC50 of over 100 µM (HEL; 72 h).
The CC50 of COc1ccc(-n2cc(CN3CCN(C(=O)c4c(C)nc5cc(C)ccn45)CC3)nn2)c([N+](=O)[O-])c1 is reported as over 100 µM (HeLa; resazurin).
The IC50 of C=CC1=C(C)c2cc3[nH]c(cc4nc(cc5[nH]c(cc1n2)c(C)c5CCC(=O)O)C(CCC(=O)O)=C4C)c(C)c3C=C is reported as over 100 µM (RPE-1; resazurin; 4 h, dark).
Cc1nc2ccc(Cl)cn2c1C(=O)N1CCN(Cc2cn(-c3ccccc3)nn2)CC1 gave a CC50 of over 100 µM (HeLa; resazurin).
The IC50 of COC(=O)c1cc(N)cc(NS(=O)(=O)c2ccc(OC)cc2)c1 is reported as 20 µM (HeLa; XTT; 72 h).
COc1ccc(-n2cc(CN3CCN(C(=O)c4c(C)nc5ccc(Cl)cn45)CC3)nn2)c([N+](=O)[O-])c1 has a CC50 of over 100 µM (HeLa; resazurin).
CCOP(=O)(OCC)[C@@H]1C[C@@H](n2cc(-c3ccccn3)nn2)ON1C (racemic) has a CC50 of over 250 µM (HeLa; 72 h).
COc1cc(N)c(NS(=O)(=O)c2ccc(N(C)C)cc2)cc1OC gave an IC50 of over 100 µM (HeLa; XTT; 72 h).
The CC50 of Cc1nc2ccc(Cl)cn2c1C(=O)N1CCN(Cc2cn(-c3cccc(Cl)c3)nn2)CC1 is reported as over 100 µM (HeLa; resazurin).
